Assay [1] concerns Klebsiella pneumoniae. Briefly: Antibacterial activity against Klebsiella pneumonia assessed as reduction in microbial growth by two fold microdilution method. The format is functional. Background: Dilution methods test growth across graded concentrations, often in twofold steps.
The test system of the next assay is Enterococcus faecalis. Put plainly: Antibacterial activity against Enterococcus faecalis assessed as reduction in microbial growth by two fold microdilution method. The format is functional.
Assay [2] has as its system Klebsiella pneumoniae. Put plainly: Antibacterial activity against Klebsiella pneumonia in presence of (E)-1-cyclopropyl-6-fluoro-7-(4-(2-((2-methoxy-2-oxoethoxy)imino)-2-(thiazol-2-yl)ethyl)piperazin-1-yl)-4-oxo-1,4-dihydroquinoline-3-carboxylic acid (reference value: 2 ug/ml).
The test system of assay [3] is Pseudomonas aeruginosa. Put plainly: Antibacterial activity against Pseudomonas aeruginosa ATCC 27853 assessed as reduction in microbial growth by two fold microdilution method. The format is functional.
The test system of assay [4] is Staphylococcus aureus. Briefly: Antibacterial activity against Staphylococcus aureus ATCC 29213 assessed as reduction in microbial growth by two fold microdilution method. The class given is functional.
Assay [5] concerns Staphylococcus aureus. Briefly: microbe, parasite or virus in culture. Particulars: ATCC 25923.
The subject of assay [6] is Staphylococcus aureus. Briefly: Antibacterial activity against Staphylococcus aureus ATCC 25923 assessed as reduction in microbial growth by two fold microdilution method. The format is functional.
The test system of assay [7] is Staphylococcus aureus. Briefly: microbe, parasite or virus in culture.
Assay [8] relates to Staphylococcus aureus. Put plainly: Antibacterial activity against Staphylococcus aureus assessed as reduction in microbial growth by two fold microdilution method. The format is functional. The procedure, abridged:
(§1)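 MIC determined by the standard two-fold broth micro-dilution assay, with norfloxacin and ciprofloxacin as reference agents.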

Assay [9] relates to Staphylococcus aureus. Briefly: Antibacterial activity against methicillin-resistant Staphylococcus aureus assessed as reduction in microbial growth by two fold microdilution method. The format is functional. The method in brief: as §1
Assay [10] concerns Staphylococcus aureus. Put plainly: Antibacterial activity against methicillin-resistant Staphylococcus aureus assessed as reduction in bacterial growth at 50 to 300 ug/ml measured after 14 passages. The class given is functional, organism-based. As to conditions: dose 50-300 µg/ml.
For assay [11], the system named is Staphylococcus aureus. Put plainly: Potency index, ratio of norfloxacin MIC to test compound MIC for antibacterial activity against methicillin-resistant Staphylococcus aureus assessed as reduction in microbial growth by two fold microdilution method. The format is functional.
The subject of assay [12] is Escherichia coli. Briefly: Antibacterial activity against Escherichia coli ATCC 25922 assessed as reduction in microbial growth by two fold microdilution method. The class given is functional.
Assay [13] deals with Escherichia coli. Briefly: Antibacterial activity against Escherichia coli assessed as reduction in microbial growth by two fold microdilution method. The class given is functional.
In the next assay the test system is Acinetobacter baumannii. Briefly: Antibacterial activity against Acinetobacter baumannii assessed as reduction in microbial growth by two fold microdilution method. The format is functional.
The test system of assay [14] is Pseudomonas aeruginosa. Put plainly: Antibacterial activity against Pseudomonas aeruginosa assessed as reduction in microbial growth by two fold microdilution method. The format is functional.
In assay [15] the test system is Staphylococcus aureus. Put plainly: Potency index, ratio of norfloxacin MIC to test compound MIC for antibacterial activity against Staphylococcus aureus ATCC 29213 assessed as reduction in microbial growth by two fold microdilution method. The class given is functional.

Molecules are shown by their SMILES. ≈ marks a conversion by molar mass, not a printed value. Calls of active or inactive are those of the source. No cut-off for these calls is given here.

Turning to `O=C(O)c1cn(C2CC2)c2cc(N3CCNCC3)c(F)cc2c1=O` [CIPROFLOXACIN], the MIC in the assay on Klebsiella pneumoniae [1] was 2 µg/mL; with Enterococcus faecalis, 2 µg/mL; with Klebsiella pneumoniae [2], 0.125 µg/mL; with Pseudomonas aeruginosa [3] it was 1 µg/mL; in the assay with Staphylococcus aureus [4] it was 0.5 µg/mL; in the assay on Staphylococcus aureus [5], 1 µg/mL (≈ 3.02 µM). For the same molecule, the MIC in the assay on Staphylococcus aureus [6] is 2 µg/mL; against Staphylococcus aureus [7], 2 µg/mL (≈ 6.04 µM); with Staphylococcus aureus [8], 2 µg/mL; in the assay with Staphylococcus aureus [9], 8 µg/mL.
As to `C=CCO/N=C(\CN1CCN(c2cc3c(cc2F)c(=O)c(C(=O)O)cn3CC)CC1)c1nccs1`, the outcome in the assay with Staphylococcus aureus [10] was inactive. Also, the Ratio in the assay with Staphylococcus aureus [11] is recorded as 64. For the same molecule, the MIC with Klebsiella pneumoniae [1] was 256 µg/mL; with Enterococcus faecalis it was 1 µg/mL; in the assay with Pseudomonas aeruginosa [3] it was 4 µg/mL; in the assay with Escherichia coli [12] it was 0.5 µg/mL; with Staphylococcus aureus [4] it was 2 µg/mL; with Escherichia coli [13], 0.25 µg/mL. Moreover, the MIC stood at 0.5 µg/mL with Staphylococcus aureus [6]; 0.25 µg/mL in the assay with Staphylococcus aureus [8]; 0.25 µg/mL with Acinetobacter baumannii; 0.25 µg/mL with Staphylococcus aureus [9]; 0.25 µg/mL with Pseudomonas aeruginosa [14].
On to `CCn1cc(C(=O)O)c(=O)c2cc(F)c(N3CCN(C/C(=N\OC)c4nccs4)CC3)cc21`, for which, in the assay on Staphylococcus aureus [10], the result was inactive. Besides, the Ratio in the assay with Staphylococcus aureus [11] worked out at 64. Moreover, the MIC came to 256 µg/mL in the assay with Klebsiella pneumoniae [1]; 4 µg/mL with Enterococcus faecalis; 8 µg/mL with Pseudomonas aeruginosa [3]; 256 µg/mL in the assay with Escherichia coli [12]; 0.25 µg/mL in the assay on Staphylococcus aureus [4]; 0.25 µg/mL in the assay on Escherichia coli [13]. For the same molecule, the MIC with Staphylococcus aureus [6] came to 0.5 µg/mL; in the assay with Staphylococcus aureus [8], 2 µg/mL; in the assay on Acinetobacter baumannii it was 0.25 µg/mL; in the assay on Staphylococcus aureus [9], 0.25 µg/mL; with Pseudomonas aeruginosa [14] it was 0.25 µg/mL.
On to `CCn1cc(C(=O)O)c(=O)c2cc(F)c(N3CCN(CC(=O)c4nccs4)CC3)cc21`, for which the figures for the Ratio in the assay on Staphylococcus aureus [11] and in the assay with Staphylococcus aureus [15] were 4 and 16, respectively. Besides, the MIC was found to be 32 µg/mL in the assay on Klebsiella pneumoniae [1]; 2 µg/mL in the assay on Enterococcus faecalis; 2 µg/mL in the assay on Pseudomonas aeruginosa [3]; 64 µg/mL in the assay on Escherichia coli [12]; 1 µg/mL in the assay on Staphylococcus aureus [4]; 32 µg/mL with Escherichia coli [13]. In addition, the MIC stood at 2 µg/mL in the assay on Staphylococcus aureus [6]; 4 µg/mL in the assay with Staphylococcus aureus [8]; 16 µg/mL with Acinetobacter baumannii; 4 µg/mL in the assay with Staphylococcus aureus [9]; 4 µg/mL in the assay with Pseudomonas aeruginosa [14].

The record behind these values is ChEMBL document CHEMBL4813987, “Membrane active 7-thiazoxime quinolones as novel DNA binding agents to decrease the genes expression and exert potent anti-methicillin-resistant Staphylococcus aureus activity” (Eur J Med Chem, 2021).
